Data: ChEMBL document CHEMBL3120152, “The bat flower: a source of microtubule-destabilizing and -stabilizing compounds with synergistic antiproliferative actions” (J Nat Prod, 2013)
Activity calls are given as the source filed them. The calls are words filed in the database; no cut-off is given here.

Experiments:
Tubulin (Sus scrofa) [1] = molecular target: T1, Tubulin (Sus scrofa) (UniProt P02554+P02550); assay: Displacement of colchicine from purified pig brain tubulin by fluorescence assay in presence of GTP
In short: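 Purified tubulin mixed with colchicine and GTP, plus a range of compound concentrations. Colchicine bound to tubulin fluoresces, so displacement is read as loss of that fluorescence. CA-4 used as positive control; 3 replicates, standard deviations.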

HeLa [2] = assay: Cytotoxicity against human HeLa cells after 72 hrs by SRB assay
HeLa [3] = assay: Resistance ratio of IC50 for human HeLa cells expressing beta3-tubulin containing alanine residue at […] to IC50 for human HeLa cells; assay type: functional
In short: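 Relative resistance = SRB-assay IC50 in WTβIII cells divided by IC50 in parental HeLa. Both lines were grown in basal medium Eagle with Earle's salts, 10% FBS and 25−50 μg/mL gentamicin.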

Tubulin (Sus scrofa) [4] = molecular target: T1, Tubulin (Sus scrofa); assay: Inhibition of purified pig brain tubulin polymerization by spectrophotometry
In short: (§1)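 Purified porcine brain tubulin with GTP in glycerol buffer, given vehicle or 10 or 25 μM compound. Assembly followed as turbidity, absorbance at 340 nm over time. Rate and extent of polymerization compared with vehicle.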

SK-OV-3 [5] = assay: Cytotoxicity against human SKOV3 cells after 72 hrs by SRB assay; conditions: SK-OV-3, 72 h
HeLa [6] = assay: Antimitotic activity in human HeLa cells assessed as abberent multiple spindle asters at 5 uM by indirect immunofluorescence assay relative to vehicle-treated control; assay type: functional, cell-based
In short: (§2)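 HeLa cells grown in basal medium Eagle with Earle's salts, 10% FBS and 25−50 μg/mL gentamicin, given vehicle or 5 μM compound. Cell cycle distribution read by flow cytometry. Mitotic spindle shape viewed by indirect immunofluorescence of tubulin.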

HeLa [7] = assay: Cytotoxicity against human HeLa cells expressing beta3-tubulin containing alanine residue at 277 after 72 hrs by SRB assay
HeLa [8] = assay: Cell cycle arrest in human HeLa cells assessed as accumulation at G2/M phase at 5 uM by flow cytometry; assay type: functional, cell-based; in short: as §2
SK-OV-3 [9] = assay: Cytotoxicity against human SKOV3 cells expressing MDR1 after 72 hrs by SRB assay; conditions: SK-OV-3, 72 h
Tubulin (Sus scrofa) [10] = molecular target: T1, Tubulin (Sus scrofa); assay: Inhibition of purified pig brain tubulin polymerization at 25 uM by spectrophotometry; in short: as §1
SK-OV-3 [11] = assay: Resistance ratio of IC50 for human SKOV3 cells expressing MDR1 to IC50 for human SKOV3 cells; assay type: functional
In short: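 Relative resistance = SRB-assay IC50 in Pgp-overexpressing SK-OV-3/MDR-1-6/6 divided by IC50 in parental SK-OV-3. Both lines were grown in basal medium Eagle with Earle's salts, 10% FBS and 25−50 μg/mL gentamicin.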

Tubulin (Sus scrofa) [12] = molecular target: T1, Tubulin (Sus scrofa); conditions: 2 to 3 uM

T1 sequence (P02550 whole entry, looked up): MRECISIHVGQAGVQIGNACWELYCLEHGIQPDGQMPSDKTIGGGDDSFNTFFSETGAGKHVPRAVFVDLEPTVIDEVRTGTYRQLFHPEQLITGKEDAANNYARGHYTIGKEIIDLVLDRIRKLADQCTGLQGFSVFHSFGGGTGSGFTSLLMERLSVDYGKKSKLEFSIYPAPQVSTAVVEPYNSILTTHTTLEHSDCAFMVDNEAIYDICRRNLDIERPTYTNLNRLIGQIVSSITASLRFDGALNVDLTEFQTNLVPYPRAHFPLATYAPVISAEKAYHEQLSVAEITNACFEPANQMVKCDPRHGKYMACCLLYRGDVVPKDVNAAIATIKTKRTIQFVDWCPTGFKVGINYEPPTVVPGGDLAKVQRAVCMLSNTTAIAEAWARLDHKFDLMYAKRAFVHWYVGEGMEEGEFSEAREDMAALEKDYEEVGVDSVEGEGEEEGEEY
T1 sequence (P02554 whole entry, looked up): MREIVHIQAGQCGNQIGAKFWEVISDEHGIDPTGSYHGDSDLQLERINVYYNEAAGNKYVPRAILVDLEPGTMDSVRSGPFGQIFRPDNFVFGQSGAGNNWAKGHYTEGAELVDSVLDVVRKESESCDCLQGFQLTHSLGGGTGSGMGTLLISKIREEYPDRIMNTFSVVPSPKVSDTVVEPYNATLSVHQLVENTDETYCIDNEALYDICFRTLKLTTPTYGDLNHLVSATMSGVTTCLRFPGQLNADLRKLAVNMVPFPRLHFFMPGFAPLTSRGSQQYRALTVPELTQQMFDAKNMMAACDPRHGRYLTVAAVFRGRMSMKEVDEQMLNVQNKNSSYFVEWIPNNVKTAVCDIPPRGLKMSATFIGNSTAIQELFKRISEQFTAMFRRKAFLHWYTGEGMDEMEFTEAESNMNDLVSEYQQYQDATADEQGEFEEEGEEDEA

inhibition (Tubulin (Sus scrofa) [1])	inhibition (Tubulin (Sus scrofa) [4])	inhibition (Tubulin (Sus scrofa) [10]) [%]	inhibition (Tubulin (Sus scrofa) [12]) [%]	Compound	IC50 (HeLa [2]) [nM]	Ratio IC50 (HeLa [3])	IC50 (SK-OV-3 [5]) [nM]	Activity (HeLa [6])	IC50 (HeLa [7]) [nM]	Activity (HeLa [8])	IC50 (SK-OV-3 [9]) [nM]	Ratio IC50 (SK-OV-3 [11])
Dose-dependent effect	Dose-dependent effect	50	–	COc1cc(OC)c(CCC(=O)c2ccc(OC)c(O)c2)c(OC)c1	581	1.2	812	Active	690	Active	2230	2.7
–	–	–	50	COc1ccc(/C=C\c2cc(OC)c(OC)c(OC)c2)cc1O	–	–	–	–	–	–	–	–
–	–	–	–	CC(=O)O[C@@H]1[C@H]2[C@H]3[C@H]([C@H](OC(C)=O)[C@H](OC(C)=O)[C@]2(C)[C@@H]2[C@@H]1[C@]1(C)C(=C[C@H]2C)OC(=O)[C@@]1(C)O)[C@]1(C)[C@H](C[C@@H]2O[C@@H]2[C@@H]1OC(C)=O)C(=O)[C@@H]3O	–	–	–	Active	–	Active	–	–
